The values below come from ChEMBL document CHEMBL1142241, “Atropisomeric 3-(beta-hydroxyethyl)-4-arylquinolin-2-ones as Maxi-K potassium channel openers” (J Med Chem, 2007).

Values joined by “and” are separate entries in the source; they are usually repeats but may differ in a detail not shown here. Equal values may be shown once.

Series [1] deals with Calcium-activated potassium channel subunit alpha-1 (Homo sapiens) (UniProt Q12791). Description: Activity at human maxi-K hSlo channel expressed in Xenopus oocytes assessed as increase in maxi k current at 10 uM relative to iberiotoxin. The settings on record: Oocyte. It counts as cell-based. The method, boiled down:
(§1)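 Xenopus oocytes injected with 50 ng hSlo cRNA, recorded 2–5 days post-injection. Outward K+ currents evoked from a holding potential of -60 mV over -40 to +140 mV in 20 mV depolarizing steps. Compound applied for 5 min in at least 4–5 oocytes, then 100 nM iberiotoxin for 10 min. Values are % IbTX-sensitive current at peak effect, drug-free control = 100%.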

Series [2] has the same target. Description: Activity at human maxi-K hSlo channel expressed in Xenopus oocytes assessed as increase in maxi k current at 20 uM relative to iberiotoxin. The settings on record: Oocyte. It counts as cell-based. In a few lines: as §1
For series [3] the target is unchanged. Description: Activity at human maxi-K hSlo channel expressed in Xenopus oocytes assessed as increase in maxi k current at 5 uM relative to iberiotoxin. Conditions: Oocyte. The series is classed as cell-based. The method, boiled down:
as §1

Another series deals with Serum. Description: Stability in human serum at 1 mM in 37 degC upto 30 hrs. It counts as ADME, cell-free. Conditions: 1000 µM. The method, boiled down: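 Pooled human serum prewarmed 5 min at 37 °C; test agent added from 0.1 M DMSO stock to final 1 mM in serum with 1% DMSO, held at 37 °C. Racemization followed by supercritical fluid chromatography on a chiral column over 30 h.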

Chain of Calcium-activated potassium channel subunit alpha-1 (Homo sapiens) (Q12791 whole entry): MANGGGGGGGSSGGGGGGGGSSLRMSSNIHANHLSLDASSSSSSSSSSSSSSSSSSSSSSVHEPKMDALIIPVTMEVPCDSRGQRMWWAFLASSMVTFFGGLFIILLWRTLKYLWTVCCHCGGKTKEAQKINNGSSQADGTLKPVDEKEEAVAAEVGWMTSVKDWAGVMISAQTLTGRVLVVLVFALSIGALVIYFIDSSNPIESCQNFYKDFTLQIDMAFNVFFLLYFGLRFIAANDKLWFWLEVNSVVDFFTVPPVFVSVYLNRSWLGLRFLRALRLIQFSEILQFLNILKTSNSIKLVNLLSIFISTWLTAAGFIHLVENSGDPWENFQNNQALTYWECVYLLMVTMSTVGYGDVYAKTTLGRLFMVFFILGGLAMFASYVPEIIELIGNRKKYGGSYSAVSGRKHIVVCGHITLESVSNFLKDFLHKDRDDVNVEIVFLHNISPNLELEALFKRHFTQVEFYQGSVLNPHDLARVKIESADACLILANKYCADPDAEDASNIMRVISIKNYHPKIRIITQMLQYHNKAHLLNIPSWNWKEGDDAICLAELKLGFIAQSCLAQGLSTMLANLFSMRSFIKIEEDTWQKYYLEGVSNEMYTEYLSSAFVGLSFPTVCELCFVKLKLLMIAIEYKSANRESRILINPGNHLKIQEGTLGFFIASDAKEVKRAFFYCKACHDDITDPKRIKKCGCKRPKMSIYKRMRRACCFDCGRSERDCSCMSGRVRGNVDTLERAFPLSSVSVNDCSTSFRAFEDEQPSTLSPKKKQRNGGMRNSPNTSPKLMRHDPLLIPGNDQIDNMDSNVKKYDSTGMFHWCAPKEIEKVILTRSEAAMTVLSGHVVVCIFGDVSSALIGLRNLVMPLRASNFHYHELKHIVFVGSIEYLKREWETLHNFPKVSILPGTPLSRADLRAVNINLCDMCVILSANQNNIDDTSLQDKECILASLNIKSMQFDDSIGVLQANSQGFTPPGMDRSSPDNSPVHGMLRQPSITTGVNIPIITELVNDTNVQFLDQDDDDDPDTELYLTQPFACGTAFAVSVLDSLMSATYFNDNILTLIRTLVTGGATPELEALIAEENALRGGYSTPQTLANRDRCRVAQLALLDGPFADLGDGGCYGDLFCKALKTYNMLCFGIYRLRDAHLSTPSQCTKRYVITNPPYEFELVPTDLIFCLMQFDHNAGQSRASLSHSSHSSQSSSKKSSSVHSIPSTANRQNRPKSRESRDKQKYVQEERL

In the case of `C=C(C)Cc1cc(Cl)cc(-c2c(CCO)c(=O)n(C)c3ccc(C(F)(F)F)cc23)c1O`, the Activity in series [1] came to 114%.

Turning to `Cn1c(=O)c(CCO)c(-c2cc(Cl)cc(CCCO)c2O)c2cc(C(F)(F)F)ccc21`, the Activity in series [2] turned out to be 164%. For the molecule `CC(C)Cc1cc(Cl)cc(-c2c(CCO)c(=O)n(C)c3ccc(C(F)(F)F)cc23)c1O`, the Activity in series [3] is 96.5%. In the case of `CCCc1cc(Cl)cc(-c2c(CCO)c(=O)n(C)c3ccc(C(F)(F)F)cc23)c1O`, the Activity in series [1] is 127%. Turning to `O=c1[nH]c2ccc(C(F)(F)F)cc2c(-c2cc(Cl)ccc2O)c1CCO` [BMS-223131], the Activity in series [1] is 214% and 292% and 259%; in series [2] it was 253%. The Stability result with Serum is recorded as “Stable”. Take `Cn1c(=O)c(CCO)c(-c2cc(Cl)cc(CC(O)CO)c2O)c2cc(C(F)(F)F)ccc21` (stereo not given): the Activity in series [2] stood at 112%. On to `Cn1c(=O)c(CCO)c(-c2cc(Cl)ccc2O)c2cc(C(F)(F)F)ccc21`, for which the Activity is 361% and 184% and 257% in series [1]; 296% in series [2].
